RBBP9 inhibitor: inhibitors of human serine hydrolase RBBP9 | inhibition, % at 7.94 µM | AID 1515 | recombinant RBBP9, FP-Rh probe fluorescence polarization | 220,000 compounds, 0.2% hits | O75884;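 active = inhibition above the campaign mean of all tested compounds plus 3 SD, cut at about 14% in these data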;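 also: plate controls were DMSO wells with RBBP9 for no effect and wells lacking RBBP9 protein for full effect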
Target sequence (O75884 whole entry, looked up): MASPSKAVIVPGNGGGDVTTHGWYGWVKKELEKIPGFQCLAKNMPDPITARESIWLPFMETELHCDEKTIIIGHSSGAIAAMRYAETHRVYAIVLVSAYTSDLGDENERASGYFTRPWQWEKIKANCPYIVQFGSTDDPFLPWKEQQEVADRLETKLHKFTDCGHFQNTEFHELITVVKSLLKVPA
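System: RBBP9 protein | Quantity: 2.5 µM RBBP9 dispensing solution, before mixing | Reagent: FP-Rh probe, 375 nM dispensing solution | Timing: Enzyme-compound preincubation 30 min, then probe labeling 45 min, 25 °C | Measured by: Fluorescence polarization | Read-out: % inhibition | Replication: One well per compound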
TNF death inh: blocks TNF-alpha induced death of Jurkat FADD-/- cells | Jurkat FADD-/- TNF necroptosis rescue, ATP luminescence, 24 h; 0 = TNF only, 100 = no-TNF cells | activation (protection from cell death), % at 10 µM | 220,000 compounds, 0.068% hits | AID 463075;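 active = activation, meaning protection from cell death, of at least 50% relative to plate controls; inactive = activation below 50%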;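 also: necroptosis triggered by 40 ng/mL TNF-alpha added together with compound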
p97 ATPase inh: inhibitors of human p97 ATPase; recombinant p97 ATPase, Kinase-Glo ATP luminescence, 3 h; inhibition, % at 8 µM; 220,000 compounds, 0.42% hits; in the data active = inhibition above about 15%;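 also: 0% = DMSO vehicle and 100% = wells lacking enzyme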
L929 necroptosis: L929 zVAD cell death inhibition; L929 zVAD necroptosis rescue, ATP luminescence, 24 h; with zVAD 60 µM; viability rescue, % at 10 µM; AID 1377; 220,000 compounds, 0.38% hits;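 active = activation, scaled between plate controls, above about 75%, limit read from the data; inactive = activation under that limit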;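 also: 0% = zVAD with DMSO and 100% = DMSO alone without zVAD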
PfM18AAP inh-1: blocks P. falciparum M18 aspartyl aminopeptidase. 290,000 compounds, 1.2% hits. recombinant PfM18AAP, H-Glu-NHMec fluorogenic cleavage. inhibition, % at 7.35 µM;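 active = inhibition above the campaign mean inhibition over all tested compounds plus 3 SD, cut at about 28% in these data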;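 also: 0% = plate median of test compound wells and 100% = 2 mM ZnCl2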
Wee1 degr inh: inhibitors of human Wee1 degradation; 220,000 compounds, 1.2% hits; HeLa Luc-Wee1K328M stability, luciferase luminescence; 100% = proteasome inhibitor MG132 effect; reporter increase, % at 5 µM; AID 1321; P30291;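 active = activation above the mean of all tested compounds plus 3 SD, set per screening run, cut at about 8.8% in these data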;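 also: cells exposed to compound for 20 h before luminescence read; 0% = DMSO alone and 100% = MG132 at 30 µM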
PfM18AAP inh-2: PfM18AAP inhibition, confirmation; 2,400 compounds, 28% hits; recombinant PfM18AAP, H-Glu-NHMec fluorogenic cleavage; AID 2170; inhibition, % at 7.35 µM; shares compounds with PfM18AAP inh-1;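 active = mean inhibition over replicate wells above the hit cutoff set for the earlier primary screen, cut at about 29% in these data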;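 also: 0% = median of test compound wells and 100% = 2 mM ZnCl2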
CTSL1 confirm: counter-screen for PFM18AAP inhibitors: confirmation of human cathepsin L inhibitors. AID 2178. purified cathepsin L1, Z-Leu-Arg-MCA fluorescence. inhibition, % at 5.96 µM. shares compounds with PfM18AAP inh-1. 2,400 tested, under 10 active;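 active = average inhibition across replicates above the hit cutoff set in the earlier primary screen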;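 also: 0% = median of test compound wells and 100% = Z-Phe-Ala-diazomethylketone 1 µM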
Target sequence (P07711 whole entry, looked up): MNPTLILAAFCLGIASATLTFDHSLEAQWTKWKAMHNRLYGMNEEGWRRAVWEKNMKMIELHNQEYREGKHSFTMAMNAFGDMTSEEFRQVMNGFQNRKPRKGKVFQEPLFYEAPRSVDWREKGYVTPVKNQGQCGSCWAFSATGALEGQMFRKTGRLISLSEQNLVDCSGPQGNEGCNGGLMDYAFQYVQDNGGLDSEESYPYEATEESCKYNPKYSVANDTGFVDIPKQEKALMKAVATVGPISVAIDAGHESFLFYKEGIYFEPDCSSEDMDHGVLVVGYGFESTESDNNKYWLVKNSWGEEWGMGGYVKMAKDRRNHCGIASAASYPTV
Numbers without * were called inactive. Hits are enriched below; roughly 2.7% of the tested compounds scored in any of these assays.

`Cc1cc(C)c2c(=O)n(CC(=O)Nc3ccc(Br)c(C)c3)sc2n1` gave RBBP9 inhibitor 10.1, TNF death inh -15.6, p97 ATPase inh -2.1, L929 necroptosis -0.6, PfM18AAP inh-1 60.3*, Wee1 degr inh 4.2, PfM18AAP inh-2 41.5* and CTSL1 confirm -0.5.
For O=C(CN1CCOCC1)Nc1nc2ccc(Cl)cc2s1 the results were PfM18AAP inh-1 -1.1.
Cc1cc(C=NCCCO)c(C)n1-c1cc(Cl)ccc1Cl was read as RBBP9 inhibitor -11.5, TNF death inh -1.7, p97 ATPase inh 1.3, L929 necroptosis 0.0, PfM18AAP inh-1 4.8 and Wee1 degr inh 1.8.
Screening CN(c1ccccc1)c1ccc(/C=N/NC(=O)CC#N)cc1 returned RBBP9 inhibitor 1.9, TNF death inh 0.6, p97 ATPase inh 4.4, L929 necroptosis 0.3, PfM18AAP inh-1 35.9*, Wee1 degr inh -0.7, PfM18AAP inh-2 -33.5 and CTSL1 confirm 8.8.
For CCN(CC)c1ccc([C@H]2[C@@H]3CCCC[C@]3(O)CCN2CC(=O)NCc2ccco2)cc1 the results were RBBP9 inhibitor 1.8, TNF death inh 3.0, p97 ATPase inh 0.6, L929 necroptosis -0.3, PfM18AAP inh-1 22.9 and Wee1 degr inh 4.2.
For CCCNC(=S)NNC(=O)c1cccs1 the results were RBBP9 inhibitor 8.8, TNF death inh -0.3, p97 ATPase inh 1.0, L929 necroptosis 0.7, PfM18AAP inh-1 26.7 and Wee1 degr inh -2.2.
`O=C(NC(=S)NNC(=O)c1ccccc1O)c1ccco1` gave RBBP9 inhibitor -3.2, TNF death inh 2.5, p97 ATPase inh -4.2, L929 necroptosis 0.3, PfM18AAP inh-1 33.0*, Wee1 degr inh -1.2, PfM18AAP inh-2 30.2* and CTSL1 confirm 2.0.
For CNC(=S)NNC(=O)c1cccs1 the results were RBBP9 inhibitor -8.0, TNF death inh -0.2, p97 ATPase inh 3.1, L929 necroptosis 0.6, PfM18AAP inh-1 37.8*, Wee1 degr inh 2.0, PfM18AAP inh-2 14.0 and CTSL1 confirm 0.5.
Cc1cccc(OCCN2C(=O)C(=O)c3cc(C)ccc32)c1 was read as RBBP9 inhibitor -4.3, TNF death inh -12.9, p97 ATPase inh -4.7, L929 necroptosis -0.5, PfM18AAP inh-1 27.7 and Wee1 degr inh 1.2.
Screening FC(F)(F)c1cc(-c2ccc3c(c2)OCO3)nc(NCc2ccco2)n1 returned RBBP9 inhibitor -9.5, TNF death inh -1.6, p97 ATPase inh 3.5, L929 necroptosis 0.4, PfM18AAP inh-1 37.3*, Wee1 degr inh -2.3, PfM18AAP inh-2 -30.0 and CTSL1 confirm 1.3.
Screening O=C1COc2ccc(S(=O)(=O)Nc3cccc(Cl)c3)cc2N1 returned PfM18AAP inh-1 -0.2.
Screening Cc1ccn(C(=O)c2ccc(NC(=O)CC(C)C)cc2)n1 returned RBBP9 inhibitor -3.7, TNF death inh 2.0, p97 ATPase inh 2.6, L929 necroptosis -0.6, PfM18AAP inh-1 -3.8 and Wee1 degr inh -2.1.
`O=C(NCCc1ccc(O)c(O)c1)C1COc2ccccc2O1` (centres undefined) gave PfM18AAP inh-1 80.1*, PfM18AAP inh-2 62.0* and CTSL1 confirm 0.7.
Screening Cc1cc(C)n2nc(SCN3C(=O)c4ccccc4C3=O)nc2n1 returned RBBP9 inhibitor -0.5, TNF death inh -0.6, p97 ATPase inh 4.9, L929 necroptosis -0.3, PfM18AAP inh-1 76.9*, Wee1 degr inh -1.1, PfM18AAP inh-2 -42.4 and CTSL1 confirm 2.7.
Screening Cc1ccc(S(=O)(=O)NCC2CCC(C(=O)N3CCN(C)CC3)CC2)cc1 (centres undefined) returned PfM18AAP inh-1 0.6.
For COc1ccc(C(C)=O)cc1Cn1c(=O)cc(C)[nH]c1=O the results were PfM18AAP inh-1 1.2.
